pEC50, pIC50, pKi: −log10 of the molar value.
target: T1, Human immunodeficiency virus type 1 protease (Human immunodeficiency virus 1, UniProt Q72874); test: In vitro inhibition of HIV-1.; conditions: not given

SMILES	pIC50
CC(C)(C)NC(=O)[C@@H]1C[C@H](OCc2ccncc2)CCN1C[C@@H](O)[C@H](Cc1ccccc1)NC(=O)/C=C/c1ccccc1	4.96
CC(C)(C)NC(=O)[C@@H]1C[C@H](OCc2ccncc2)CCN1C[C@@H](O)[C@H](Cc1ccccc1)NC(=O)OCc1ccccc1	6.40
Cc1ccccc1OCC(=O)N[C@@H](Cc1ccccc1)[C@H](O)CN1CC[C@@H](OCc2ccncc2)C[C@H]1C(=O)NC(C)(C)C	6.92
CC(C)(C)NC(=O)[C@@H]1C[C@H](OCc2ccncc2)CCN1C[C@@H](O)[C@H](Cc1ccccc1)NC(=O)COc1ccccc1	5.96
CC(C)(C)NC(=O)[C@@H]1C[C@H](OCc2ccncc2)CCN1C[C@@H](O)[C@H](Cc1ccccc1)NC(=O)CSc1ccccc1	5.38
Cc1cccc(C)c1OCC(=O)N[C@@H](Cc1ccccc1)[C@H](O)CN1C[C@H]2CCCC[C@H]2C[C@H]1C(=O)NC(C)(C)C	8.08
Cc1cccc(C)c1CCC(=O)N[C@@H](Cc1ccccc1)[C@H](O)CN1CC[C@@H](OCc2ccncc2)C[C@H]1C(=O)NC(C)(C)C	5.62
Cc1cccc(C)c1OCC(=O)N[C@@H](Cc1ccccc1)[C@H](O)CN1CC[C@@H](SCc2cccnc2)C[C@H]1C(=O)NC(C)(C)C	8.77
Cc1ccccc1CCC(=O)N[C@@H](Cc1ccccc1)[C@H](O)CN1CC[C@@H](OCc2ccncc2)C[C@H]1C(=O)NC(C)(C)C	5.60
CC(C)(C)NC(=O)[C@@H]1C[C@H](OCc2ccncc2)CCN1C[C@@H](O)[C@H](Cc1ccccc1)NC(=O)O[C@@H]1CCOC1	6.59
Cc1cccc(C)c1OCC(=O)N[C@@H](Cc1ccccc1)[C@H](O)CN1CC[C@@H](SCc2ccncc2)C[C@H]1C(=O)NC(C)(C)C	8.74
Cc1cccc(C)c1COC(=O)N[C@@H](Cc1ccccc1)[C@H](O)CN1CC[C@@H](OCc2ccncc2)C[C@H]1C(=O)NC(C)(C)C	6.38
Cc1cccc(C)c1OCC(=O)N[C@@H](Cc1ccccc1)[C@H](O)CN(CC(C)C)S(=O)(=O)c1ccc(N)cc1	8.59
Cc1ccccc1COC(=O)N[C@@H](Cc1ccccc1)[C@H](O)CN1CC[C@@H](OCc2ccncc2)C[C@H]1C(=O)NC(C)(C)C	6.68
Cc1cccc(C)c1OCC(=O)N[C@@H](Cc1ccccc1)[C@H](O)CN1CC[C@@H](OCc2ccncc2)C[C@H]1C(=O)NC(C)(C)C	8.15
Cc1cccc(C)c1OC(C)C(=O)N[C@@H](Cc1ccccc1)[C@H](O)CN1CC[C@@H](OCc2ccncc2)C[C@H]1C(=O)NC(C)(C)C (stereo not given in full)	7.70
CC(C)(C)NC(=O)[C@@H]1C[C@H](OCc2ccncc2)CCN1C[C@@H](O)[C@H](Cc1ccccc1)NC(=O)CCc1ccccc1	5.85
Cc1cc(S[C@@H]2CCN(C[C@@H](O)[C@H](Cc3ccccc3)NC(=O)COc3c(C)cccc3C)[C@H](C(=O)NC(C)(C)C)C2)nc(C)n1	8.82
Cc1c(O)cccc1C(=O)N[C@@H](Cc1ccccc1)[C@H](O)CN1CC[C@@H](OCc2ccncc2)C[C@H]1C(=O)NC(C)(C)C	7.92
CC(C)(C)NC(=O)[C@@H]1C[C@H](OCc2ccncc2)CCN1C[C@@H](O)[C@H](Cc1ccccc1)NC(=O)CCCc1ccccc1	< 4.70

target: T1, Human immunodeficiency virus type 1 protease; test: The inhibitory concentration was evaluated for viral strains HIV-2 ROD using a HIV protease HPLC based assay.; conditions: not given

SMILES	pIC50
CC(C)[C@H](NC(=O)c1ccc2ccccc2n1)C(=O)N[C@@H](Cc1ccccc1)[C@H](O)CN1CC[C@@H](OCc2ccncc2)C[C@H]1C(=O)NC(C)(C)C	8.00

system: Human immunodeficiency virus 1; test: Effective concentration to inhibit replication of viral strain HIV-1 IIIB in acutely infected C8166T cells; assay type: functional, organism-based; conditions: Human immunodeficiency virus 1, C8166T
In short: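 HIV-1 IIIB infected C8166 T cells at MOI 0.001 in complete medium, then cultured 3 days with serially diluted inhibitor. Extracellular p24 core antigen was measured by ELISA on pooled supernatants (8 replicas) to give percent inhibition. EC50 came from a nonlinear Hill fit.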

SMILES	pEC50
Cc1cccc(C)c1OCC(=O)N[C@@H](Cc1ccccc1)[C@H](O)CN1C[C@H]2CCCC[C@H]2C[C@H]1C(=O)NC(C)(C)C	7.00
Cc1cccc(C)c1OCC(=O)N[C@@H](Cc1ccccc1)[C@H](O)CN1CC[C@@H](SCc2cccnc2)C[C@H]1C(=O)NC(C)(C)C	8.22
CC(C)[C@H](NC(=O)c1ccc2ccccc2n1)C(=O)N[C@@H](Cc1ccccc1)[C@H](O)CN1CC[C@@H](OCc2ccncc2)C[C@H]1C(=O)NC(C)(C)C	8.30
Cc1cccc(C)c1OCC(=O)N[C@@H](Cc1ccccc1)[C@H](O)CN1CC[C@@H](SCc2ccncc2)C[C@H]1C(=O)NC(C)(C)C	8.40
Cc1cccc(C)c1OCC(=O)N[C@@H](Cc1ccccc1)[C@H](O)CN(CC(C)C)S(=O)(=O)c1ccc(N)cc1	7.70
Cc1cccc(C)c1OCC(=O)N[C@@H](Cc1ccccc1)[C@H](O)CN1CC[C@@H](Sc2ccncc2)C[C@H]1C(=O)NC(C)(C)C	8.70
Cc1cccc(C)c1OCC(=O)N[C@@H](Cc1ccccc1)[C@H](O)CN1CC[C@@H](OCc2ccncc2)C[C@H]1C(=O)NC(C)(C)C	7.62
Cc1cc(S[C@@H]2CCN(C[C@@H](O)[C@H](Cc3ccccc3)NC(=O)COc3c(C)cccc3C)[C@H](C(=O)NC(C)(C)C)C2)nc(C)n1	9.00
Cc1c(O)cccc1C(=O)N[C@@H](Cc1ccccc1)[C@H](O)CN1CC[C@@H](OCc2ccncc2)C[C@H]1C(=O)NC(C)(C)C	7.49

system: not listed separately; test: The plasma concentration is evaluated after oral administration a dose of 5 mg/kg; assay type: ADME, organism-based; design: dose 5 mg/kg, route oral; conditions: not given

SMILES	Cmax
Cc1cccc(C)c1OCC(=O)N[C@@H](Cc1ccccc1)[C@H](O)CN1CC[C@@H](SCc2cccnc2)C[C@H]1C(=O)NC(C)(C)C	2320 nM

system: Human immunodeficiency virus 2; test: Effective concentration to inhibit replication of viral strain HIV-2 ROD in acutely infected C8166T cells; assay type: functional, organism-based; conditions: Human immunodeficiency virus 2, C8166T

SMILES	pEC50
CC(C)[C@H](NC(=O)c1ccc2ccccc2n1)C(=O)N[C@@H](Cc1ccccc1)[C@H](O)CN1CC[C@@H](OCc2ccncc2)C[C@H]1C(=O)NC(C)(C)C	7.60
Cc1cccc(C)c1OCC(=O)N[C@@H](Cc1ccccc1)[C@H](O)CN1CC[C@@H](Sc2ccncc2)C[C@H]1C(=O)NC(C)(C)C	8.52

system: not listed separately; test: Half life for the clearance after intravenous (iv) administration of 1 mg/kg; assay type: ADME, organism-based; design: dose 1 mg/kg, route intravenous; conditions: in vivo

SMILES	half-life
Cc1cccc(C)c1OCC(=O)N[C@@H](Cc1ccccc1)[C@H](O)CN1CC[C@@H](SCc2cccnc2)C[C@H]1C(=O)NC(C)(C)C	30 min
Cc1cccc(C)c1OCC(=O)N[C@@H](Cc1ccccc1)[C@H](O)CN1CC[C@@H](SCc2ccncc2)C[C@H]1C(=O)NC(C)(C)C	42 min
Cc1cccc(C)c1OCC(=O)N[C@@H](Cc1ccccc1)[C@H](O)CN1CC[C@@H](Sc2ccncc2)C[C@H]1C(=O)NC(C)(C)C	24 min

system: not listed separately; test: Area Under the Curve (AUC) for the compound is evaluated after the oral administration at 5 mg/kg.; assay type: ADME, organism-based; design: dose 5 mg/kg, route oral; conditions: in vivo

SMILES	AUC
Cc1cccc(C)c1OCC(=O)N[C@@H](Cc1ccccc1)[C@H](O)CN1CC[C@@H](SCc2cccnc2)C[C@H]1C(=O)NC(C)(C)C	3.26 µM·h
Cc1cccc(C)c1OCC(=O)N[C@@H](Cc1ccccc1)[C@H](O)CN1CC[C@@H](SCc2ccncc2)C[C@H]1C(=O)NC(C)(C)C	1.71 µM·h
Cc1cccc(C)c1OCC(=O)N[C@@H](Cc1ccccc1)[C@H](O)CN1CC[C@@H](Sc2ccncc2)C[C@H]1C(=O)NC(C)(C)C	1.77 µM·h
Cc1cc(S[C@@H]2CCN(C[C@@H](O)[C@H](Cc3ccccc3)NC(=O)COc3c(C)cccc3C)[C@H](C(=O)NC(C)(C)C)C2)nc(C)n1	1.67 µM·h

system: not listed separately; test: Half life for the clearance after intravenous (iv) administration of dose of 1 mg/kg; assay type: ADME, organism-based; design: dose 1 mg/kg, route intravenous; conditions: in vivo

SMILES	half-life
Cc1cc(S[C@@H]2CCN(C[C@@H](O)[C@H](Cc3ccccc3)NC(=O)COc3c(C)cccc3C)[C@H](C(=O)NC(C)(C)C)C2)nc(C)n1	102 min

system: Human immunodeficiency virus 2; test: The binding affinity is evaluated for viral strains HIV-2 ROD.; assay type: functional, organism-based; conditions: not given

SMILES	pKi
CC(C)[C@H](NC(=O)c1ccc2ccccc2n1)C(=O)N[C@@H](Cc1ccccc1)[C@H](O)CN1CC[C@@H](OCc2ccncc2)C[C@H]1C(=O)NC(C)(C)C	9.89

system: not listed separately; test: The plasma concentration is evaluated after oral administration of 5 mg/kg; assay type: ADME, organism-based; design: dose 5 mg/kg, route oral; conditions: not given

SMILES	Cmax
Cc1cccc(C)c1OCC(=O)N[C@@H](Cc1ccccc1)[C@H](O)CN1CC[C@@H](SCc2ccncc2)C[C@H]1C(=O)NC(C)(C)C	1660 nM

system: not listed separately; test: The compound was evaluated for oral bioavailability in the rat at a peroral (po) dose of 5 mg/kg; assay type: ADME, organism-based; conditions: in vivo

SMILES	bioavailability
Cc1cccc(C)c1OCC(=O)N[C@@H](Cc1ccccc1)[C@H](O)CN1CC[C@@H](SCc2ccncc2)C[C@H]1C(=O)NC(C)(C)C	22%

system: Human immunodeficiency virus 2; test: The binding affinity is evaluated for viral strains HIV-2 ROD; assay type: functional, organism-based; conditions: not given

SMILES	pKi
Cc1cccc(C)c1OCC(=O)N[C@@H](Cc1ccccc1)[C@H](O)CN1CC[C@@H](Sc2ccncc2)C[C@H]1C(=O)NC(C)(C)C	10.64

system: Human immunodeficiency virus 1; test: The binding affinity is evaluated for viral strains HIV-1 IIIB; assay type: functional, organism-based; conditions: not given

SMILES	pKi
CC(C)[C@H](NC(=O)c1ccc2ccccc2n1)C(=O)N[C@@H](Cc1ccccc1)[C@H](O)CN1CC[C@@H](OCc2ccncc2)C[C@H]1C(=O)NC(C)(C)C	10.51
Cc1cccc(C)c1OCC(=O)N[C@@H](Cc1ccccc1)[C@H](O)CN1CC[C@@H](Sc2ccncc2)C[C@H]1C(=O)NC(C)(C)C	11.22

system: not listed separately; test: Oral bioavailability in rat (dose 5 mg/kg); assay type: ADME, organism-based; conditions: in vivo

SMILES	bioavailability
Cc1cccc(C)c1OCC(=O)N[C@@H](Cc1ccccc1)[C@H](O)CN1CC[C@@H](SCc2cccnc2)C[C@H]1C(=O)NC(C)(C)C	37%
Cc1cccc(C)c1OCC(=O)N[C@@H](Cc1ccccc1)[C@H](O)CN1CC[C@@H](Sc2ccncc2)C[C@H]1C(=O)NC(C)(C)C	61%
Cc1cc(S[C@@H]2CCN(C[C@@H](O)[C@H](Cc3ccccc3)NC(=O)COc3c(C)cccc3C)[C@H](C(=O)NC(C)(C)C)C2)nc(C)n1	29%

Reference: ChEMBL document CHEMBL1132975, “2',6'-Dimethylphenoxyacetyl: a new achiral high affinity P(3)-P(2) ligand for peptidomimetic-based HIV protease inhibitors” (J Med Chem, 2000)
